Laboratory results: ChEMBL document CHEMBL1142960, “Synthesis and structure-activity relationships for 2,4-dinitrobenzamide-5-mustards as prodrugs for the Escherichia coli nfsB nitroreductase in gene therapy” (J Med Chem, 2007)
In brackets after ≈: the same amount, converted by molar mass.

How the values were obtained:
[1] = Partition coefficient at pH 7.4 by shake-flask method; format: physicochemical; conditions: octanol/water
In short: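 Octanol-water partition coefficient by shake-flask at pH 7.4, reported with SEM.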

V79 [2] = assay: Antiproliferative activity against chinese hamster wild-type V79 NTR-ve cells after 18 hrs; format: functional, cell-based; conditions: Cricetulus griseus, V79, 18 h
V79 [3] = assay: Antiproliferative activity against chinese hamster V79 NTRpuro cells after 18 hrs; format: functional, cell-based; conditions: Cricetulus griseus, V79, 18 h
V79 [4] = assay: Selectivity ratio of IC50 for V79 NTR-ve cells to IC50 for V79 NTRpuro cells; format: functional, Cricetulus griseus
EMT6 [5] = assay: Antiproliferative activity against mouse wild type EMT6 NTR-ve cells after 18 hrs; format: functional, cell-based; conditions: EMT6, 18 h
EMT6 [6] = assay: Antiproliferative activity against mouse EMT6 NTRpuro cells after 18 hrs; format: functional, cell-based; conditions: EMT6, 18 h
EMT6 [7] = assay: Selectivity ratio of IC50 for EMT6 NTR-ve cells to IC50 forEMT6 NTRpuro cells; format: functional, Mus musculus
WiDr [8] = assay: Antiproliferative activity against human wild type WiDr NTR-ve cells after 18 hrs; format: functional, cell-based
WiDr [9] = assay: Antiproliferative activity against human WiDr NTRneo cells after 18 hrs; format: functional, cell-based
WiDr [10] = assay: Selectivity ratio of IC50 for WiDr NTR-ve cells to IC50 for WiDr NTRneo cells; format: functional, Homo sapiens
[11] = Antiproliferative activity against human wild type Skov3 NTR-ve cells after 18 hrs; format: functional, cell-based
V79 [12] = assay: Clonogenic survival of V79 NTRoua cells after 5 hrs by MCL assay; format: functional, Cricetulus griseus
[13] = Antiproliferative activity against human Skov3 NTRneo cells after 18 hrs; format: functional, cell-based; conditions: SK-OV-3, 18 h
[14] = Selectivity ratio of IC50 for Skov3 NTR-ve cells to IC50 for Skov3 NTRneo cells; format: functional, Homo sapiens
V79 [15] = assay: Clonogenic survival of 3% V79 NTRpuro cells in co-cultures with 97% V79 NTRoua after 5 hrs by MCL assay; format: functional, Cricetulus griseus
In short: (§1)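 Multicellular layer cocultures of 3% V79-NTRpuro activators and 97% V79oua NTR-ve targets (ouabain-resistant), exposed to prodrug for 5 h. MCLs were then trypsin-dissociated and plated in ouabain or puromycin selective media for clonogenic survival. C10 (10% survival) interpolated for activators and targets; AC/TC ratio derived. Mean with SEM or range over independent experiments.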

V79 [16] = assay: Clonogenic survival of 97% V79 NTRoua cells in co-cultures with 3% V79 NTRpuro cells after 5 hrs by MCL assay; format: functional, Cricetulus griseus; in short: as §1
[17] = Toxicity in ip dosed CD1 nude mouse in DMSO; format: organism-based; conditions: in vivo
In short: (§2)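 Maximum tolerated dose (MTD) determined in CD-1 nude mice after a single i.p. injection of prodrug, given in the vehicle named in each line.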

V79 [18] = assay: Clonogenic survival ratio of 3% V79 NTRpuro cells to 97% V79 NTRoua cells in co-culture; format: functional, Cricetulus griseus; in short: as §1
EMT6 [19] = assay: Antitumor activity against mixed mouse EMT6/EMT6 NTRpuro cells injected in CD1 nude mouse assessed as cell kill at 1780 umol/kg, ip in DMSO after 18 hrs; format: functional
WiDr [20] = assay: Antitumor activity against mixed human 10% WiDr NTRneo/ 90% WiDr tumor cells injected in CD1 nude mouse assessed as growth delay at 1780 umol/kg, ip in DMSO; format: functional
In short: (§3)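 WiDr-NTRneo tumours (100% NTR+ve, or 1:9 NTR+ve:NTR-ve mixtures) in CD-1 nude mice, given a single i.p. dose at MTD. Read-out is median growth delay to 15 mm mean diameter, plus tumours not palpable 100 days after treatment. Aziridine given at 200 µmol/kg as positive control in every experiment.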

[21] = Solubility in alpha MEM; format: physicochemical
In short: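 Solubility (mM) in α-MEM with 5% fetal calf serum at ambient temperature, measured by HPLC.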

[22] = Stability in alpha MEM at 37 degC after 24 hrs; format: physicochemical; conditions: read-out: Stability
In short: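 Percent parent compound remaining, by HPLC, after holding in α-MEM with 5% fetal calf serum at 37 °C for 24 h.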

WiDr [23] = assay: Antitumor activity against human 100% WiDr NTRneo tumor cells injected in CD1 nude mouse assessed as growth delay at 1780 umol/kg, ip in DMSO; format: functional; in short: as §3
[24] = Toxicity in ip dosed CD1 nude mouse in DMSO/PEG; format: organism-based; conditions: in vivo; in short: as §2
EMT6 [25] = assay: Antitumor activity against mixed mouse EMT6/EMT6 NTRpuro cells injected in CD1 nude mouse assessed as cell kill at 237 umol/kg, ip in DMSO/PEG after 18 hrs; format: functional
WiDr [26] = assay: Antitumor activity against human 100% WiDr NTRneo tumor cells injected in CD1 nude mouse assessed as growth delay at 237 umol/kg, ip in DMSO/PEG; format: functional; in short: as §3
EMT6 [27] = assay: Antitumor activity against mixed mouse EMT6/EMT6 NTRpuro cells injected in CD1 nude mouse assessed as cell kill at 2000 umol/kg, ip in DMSO after 18 hrs; format: functional
WiDr [28] = assay: Antitumor activity against mixed human 10% WiDr NTRneo/ 90% WiDr tumor cells injected in CD1 nude mouse assessed as growth delay at 2000 umol/kg, ip in DMSO; format: functional
In short: (§4)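 WiDr tumors grown in CD-1 nude mice from stably NTR-transfected WiDr-NTRneo cells, either alone or mixed 1:9 with NTR-ve WiDr cells. Each mouse received a single i.p. dose. The read-out was median growth delay for tumors to reach an endpoint size of 15 mm mean diameter. Long-term controls were counted as tumors not palpable 100 days after treatment. The aziridine positive control was included in every experiment.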

WiDr [29] = assay: Antitumor activity against human 100% WiDr NTRneo tumor cells injected in CD1 nude mouse assessed as growth delay at 2000 umol/kg, ip in DMSO; format: functional; in short: as §4
EMT6 [30] = assay: Antitumor activity against mixed mouse EMT6/EMT6 NTRpuro cells injected in CD1 nude mouse assessed as cell kill at 1000 umol/kg, ip in DMSO after 18 hrs; format: functional
WiDr [31] = assay: Antitumor activity against mixed human 10% WiDr NTRneo/ 90% WiDr tumor cells injected in CD1 nude mouse assessed as growth delay at 1000 umol/kg, ip in DMSO; format: functional; in short: as §3
WiDr [32] = assay: Antitumor activity against human 100% WiDr NTRneo tumor cells injected in CD1 nude mouse assessed as growth delay at 1000 umol/kg, ip in DMSO; format: functional; in short: as §3
EMT6 [33] = assay: Antitumor activity against mixed mouse EMT6/EMT6 NTRpuro cells injected in CD1 nude mouse assessed as cell kill at 133 umol/kg, ip in DMSO/PEG after 18 hrs; format: functional
WiDr [34] = assay: Antitumor activity against mixed human 10% WiDr NTRneo/ 90% WiDr tumor cells injected in CD1 nude mouse assessed as growth delay at 750 umol/kg, ip in DMSO; format: functional; in short: as §3
WiDr [35] = assay: Antitumor activity against human 100% WiDr NTRneo tumor cells injected in CD1 nude mouse assessed as growth delay at 133 umol/kg, ip in DMSO/PEG; format: functional; in short: as §3

SMILES	logD [1]	IC50 (V79 [2]) [µM]	IC50 (V79 [3]) [µM]	Ratio IC50 (V79 [4])	IC50 (EMT6 [5]) [µM]	IC50 (EMT6 [6]) [µM]	Ratio IC50 (EMT6 [7])	IC50 (WiDr [8]) [µM]	IC50 (WiDr [9]) [µM]	Ratio IC50 (WiDr [10])	IC50 [11] [µM]	Activity (V79 [12]) [µM]	IC50 [13] [µM]	Ratio IC50 [14]	Activity (V79 [15]) [µM]	Activity (V79 [16]) [µM]	MTD [17] [µmol/kg]	Ratio (V79 [18])	solubility [21] [µM]	remaining at 24 h [22] [%]	other results
CS(=O)(=O)OCCN(CCBr)c1cc(C(N)=O)c([N+](=O)[O-])cc1[N+](=O)[O-]	0.49	133	0.11	1260	76	0.05	1510	80	0.22	387	135	>250	0.19	715	2	10	1780	0.2	230 (≈ 105 µg/mL)	71	LCK (EMT6 [19]): >3.61; Activity (WiDr [20]): 26 days; Activity (WiDr [23]): >82 days
O=C(NCC(O)CO)c1cc(N(CCI)CCI)c([N+](=O)[O-])cc1[N+](=O)[O-] (stereo not drawn)	1.79	114	1	100	58	0.12	482	64	0.82	90	97	245	0.56	172	12.5	54	–	–	960 (≈ 584 µg/mL)	90	MTD [24]: 237 µmol/kg; LCK (EMT6 [25]): 0.54; Activity (WiDr [26]): 37 days
CS(=O)(=O)OCCN(CCOS(C)(=O)=O)c1cc(C(N)=O)c([N+](=O)[O-])cc1[N+](=O)[O-]	-0.7	536	0.49	1200	189	0.32	755	24	0.67	55	226	>300	1.2	220	13	152	2000	–	–	–	LCK (EMT6 [27]): >2.6; Activity (WiDr [28]): 20 days; Activity (WiDr [29]): >82 days
CS(=O)(=O)OCCN(CCCl)c1cc(C(N)=O)c([N+](=O)[O-])cc1[N+](=O)[O-]	0.42	504	0.55	1060	211	0.3	942	246	0.7	442	522	>1000	0.78	697	5.3	33	1000	0.16	–	–	LCK (EMT6 [30]): >3.82; Activity (WiDr [31]): 38 days; Activity (WiDr [32]): >80 days
CS(=O)(=O)c1cc([N+](=O)[O-])c(C(N)=O)cc1N(CCBr)CCBr	1.02	80	0.16	508	39	0.09	490	37	0.58	74	86	>100	0.4	265	5.5	16	750	–	70 (≈ 33.1 µg/mL)	63	MTD [24]: 133 µmol/kg; LCK (EMT6 [33]): 2.24; Activity (WiDr [34]): 36 days; Activity (WiDr [35]): >83 days
